Experimental data: ChEMBL document CHEMBL1828588, “Arylamides hybrids of two high-affinity σ2 receptor ligands as tools for the development of PET radiotracers” (Eur J Med Chem, 2011)

Key:
[1] = Displacement of [3H]-DTG from sigma 2 receptor in rat liver membrane after 30 mins by radioligand binding assay; assay type: cell membranes
Outline: (§1)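 […] (30 Ci/mmol) radioligand binding per Matsumoto et al. IC50 taken from six to nine drug concentrations, in two or three experiments with duplicate samples. Ki obtained by non-linear curve fitting. Tested as hydrochloride salts.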

[2] = Inhibition of P-gp in dog MDCK-MDR1 cells by calcein-AM assay; assay type: cell-based, Canis lupus familiaris
Outline: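 MDCK-MDR1 cells overexpressing P-gp, grown in DMEM high glucose with 10% FBS and 2 mM glutamine at 37 °C under 5% CO2. Seeded at 50,000 cells/well and left overnight to confluence. Compound added for 30 min at 37 °C, then calcein-AM (final 2.5 µM in PBS) for 30 min. Wells washed with ice-cold PBS. Fluorescence read at 485/535 nm. EC50 from % increase over untreated basal versus log dose.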

[3] = Lipophilicity, log D of the compound at pH 7.4; assay type: physicochemical; settings: buffer
Outline: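 LogD calculated for compounds at pH 7.4.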

[4] = molecular target: Sigma non-opioid intracellular receptor 1 (Cavia porcellus, UniProt Q60492); assay: Displacement of [3H]-pentazocine from sigma 1 receptor in guinea pig brain after 30 mins by radioligand binding assay
[5] = Selectivity ratio of Ki for sigma 1 receptor in guinea pig brain to Ki for sigma 2 receptor in rat liver membrane; assay type: cell membranes
Rattus norvegicus = organism: Rattus norvegicus; assay: Displacement of [3H]-DTG from sigma 2 receptor in rat liver membrane at […] after 30 mins by radioligand binding assay; assay type: cell membranes; outline: as §1

Sigma non-opioid intracellular receptor 1, sequence (Q60492 whole entry): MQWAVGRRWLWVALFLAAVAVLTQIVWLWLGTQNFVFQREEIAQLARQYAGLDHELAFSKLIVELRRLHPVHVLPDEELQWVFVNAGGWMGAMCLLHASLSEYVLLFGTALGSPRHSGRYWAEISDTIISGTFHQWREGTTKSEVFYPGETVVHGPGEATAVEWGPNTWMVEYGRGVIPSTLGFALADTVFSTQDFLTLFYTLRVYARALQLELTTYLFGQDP

Structure (SMILES)	Ki [1]	EC50 [2]	logD [3]	Ki [4]	Ratio Ki [5]	Activity (Rattus norvegicus)
COc1cccc2c1CCCC2CCCN1CCN(C2CCCCC2)CC1 (stereo not drawn)	0.68 nM	3000 nM	3.75	–	–	–
COc1cc(Br)c(C(=O)NCCCN2CCc3cc(OC)c(OC)cc3C2)cc1OC	50.9 nM	45000 nM	2.89	2570 nM	50	–
COc1cc2c(cc1OC)CN(CCCCNC(=O)c1cc(C)ccc1OC)CC2	8.68 nM	1600 nM	2.83	2150 nM	247	–
COc1cc(Br)cc(C(=O)NCCCN2CCN(C3CCCCC3)CC2)c1OC	21.2 nM	2700 nM	2.43	25.8 nM	1.2	–
O=C1c2ccccc2CCN1CCCN1CCN(C2CCCCC2)CC1	26.6 nM	20000 nM	1.49	24.7 nM	1	–
COc1ccc(C)cc1C(=O)NCCCN1CCN(C2CCCCC2)CC1	26.1 nM	8600 nM	1.94	45.5 nM	1.7	–
COc1cc2c(cc1OC)CN(CCCNC(=O)c1cc(C)ccc1OC)CC2	2.63 nM	5300 nM	2.7	534 nM	203	–
COc1cc2c(cc1OC)CN(CCCNC(=O)C1CCCc3c(OC)cccc31)CC2 (stereo not drawn)	21.1 nM	2700 nM	3.21	146 nM	7	–
COc1cccc2c1CCCC2C(=O)NCCCN1CCN(C2CCCCC2)CC1 (stereo not drawn)	16.5 nM	8600 nM	2.46	35.1 nM	2	–
COc1cc2c(cc1OC)CN(CCCNC(=O)c1cc(Br)cc(OC)c1OC)CC2	12.9 nM	2500 nM	3.22	4400 nM	341	–
COc1cc2c(cc1OC)CN(CCCN1CCc3ccccc3C1=O)CC2	4.84 nM	12000 nM	2.25	709 nM	147	–
COc1cc(Br)c(C(=O)NCCCN2CCN(C3CCCCC3)CC2)cc1OC	467 nM	45000 nM	2.11	268 nM	0.6	–
COc1cc2c(cc1OC)CN(CCCC1CCCc3c(OC)cccc31)CC2 (stereo not drawn)	–	1100 nM	4.33	151 nM	–	96%
Cc1ccccc1NC(=N)Nc1ccccc1C [DITOLYLGUANIDINE]	26.3 nM	–	–	–	–	–
